Measured values taken from ChEMBL document CHEMBL1177719 (J Med Chem, 2010).
The source made the active and inactive calls. The calls are words filed in the database; no cut-off is given here.

Columns and labels:
[1] = Antioxidant activity assessed as DPPH scavenging activity at 340 uM after 30 mins; format: functional
[2] = tested on: MCF7; assay: Cytotoxicity against human MCF7 cells assessed as cell survival at 20 ug/ml after 72 hrs by sulforhodamine B method; format: functional; details: MCF7, 72 h, read-out: Activity
Summary of the method: (§1)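 Sulforhodamine B assay. KB or MCF7 cells plated with samples and held 72 h at 37 °C, 5% CO₂. Fixed 1 h in 10% trichloroacetic acid, stained with 0.4% SRB in 1% acetic acid, dye taken up in 10 mM Tris.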

[3] = tested on: KB; assay: Cytotoxicity against human KB cells assessed as cell survival at 20 ug/ml after 72 hrs by sulforhodamine B method; format: functional; details: read-out: Activity; summary of the method: as §1
[4] = biological target: T1, Nitric oxide synthase, inducible (Mus musculus) (UniProt P29477); assay: Inhibition of iNOS-mediated nitric oxide production in mouse RAW 264.7 cells at 34 uM pretreated 30 mins measured after 20 hrs by Griess reaction method relative to control; format: cell-based
T1 sequence (whole entry): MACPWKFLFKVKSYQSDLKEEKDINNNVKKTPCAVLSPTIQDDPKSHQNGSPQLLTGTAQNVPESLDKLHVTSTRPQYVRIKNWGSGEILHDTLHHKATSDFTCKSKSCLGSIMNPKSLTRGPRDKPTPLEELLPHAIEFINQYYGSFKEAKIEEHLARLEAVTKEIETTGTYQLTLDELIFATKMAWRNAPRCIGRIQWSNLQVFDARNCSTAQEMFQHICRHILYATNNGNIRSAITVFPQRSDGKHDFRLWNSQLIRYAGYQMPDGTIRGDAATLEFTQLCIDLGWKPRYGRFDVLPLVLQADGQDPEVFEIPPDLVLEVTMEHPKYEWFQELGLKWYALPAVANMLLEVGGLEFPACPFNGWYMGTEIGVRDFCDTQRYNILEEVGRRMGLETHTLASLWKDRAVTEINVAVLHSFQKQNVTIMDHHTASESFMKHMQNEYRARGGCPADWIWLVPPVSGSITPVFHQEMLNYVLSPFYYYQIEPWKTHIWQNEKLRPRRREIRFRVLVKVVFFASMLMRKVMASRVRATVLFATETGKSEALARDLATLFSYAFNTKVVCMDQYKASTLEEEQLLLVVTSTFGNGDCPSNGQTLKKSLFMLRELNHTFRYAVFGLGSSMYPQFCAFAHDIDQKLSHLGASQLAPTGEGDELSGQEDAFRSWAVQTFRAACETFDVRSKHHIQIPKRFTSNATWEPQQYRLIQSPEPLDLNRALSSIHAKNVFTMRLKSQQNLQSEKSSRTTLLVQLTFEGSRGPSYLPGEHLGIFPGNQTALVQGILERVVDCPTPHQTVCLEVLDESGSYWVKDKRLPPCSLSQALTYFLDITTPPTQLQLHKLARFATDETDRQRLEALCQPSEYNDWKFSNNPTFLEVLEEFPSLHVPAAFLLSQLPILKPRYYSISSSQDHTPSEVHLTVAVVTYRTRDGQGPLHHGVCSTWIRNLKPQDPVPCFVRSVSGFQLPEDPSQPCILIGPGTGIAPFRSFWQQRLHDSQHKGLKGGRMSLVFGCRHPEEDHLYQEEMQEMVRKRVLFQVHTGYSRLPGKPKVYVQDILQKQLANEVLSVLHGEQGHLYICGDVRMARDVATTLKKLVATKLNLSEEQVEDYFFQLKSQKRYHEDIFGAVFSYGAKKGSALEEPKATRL
Summary of the method: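 RAW 264.7 macrophages seeded at 1 × 10⁵ cells/well for 24 h. Compounds in phenol red-free DMEM added 30 min before LPS (1 μg/mL), then 20 h further incubation. Nitrite in medium measured by Griess reagent at 540 nm against a sodium nitrite standard curve; inhibition at 34 μM.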

[5] = biological target: T2, Prostaglandin G/H synthase 1 (Ovis aries) (UniProt P05979); assay: Inhibition of sheep seminal vesicles COX1 assessed as PGE2 production at 34 uM after 10 mins by ELISA relative to control
T2 sequence (whole entry): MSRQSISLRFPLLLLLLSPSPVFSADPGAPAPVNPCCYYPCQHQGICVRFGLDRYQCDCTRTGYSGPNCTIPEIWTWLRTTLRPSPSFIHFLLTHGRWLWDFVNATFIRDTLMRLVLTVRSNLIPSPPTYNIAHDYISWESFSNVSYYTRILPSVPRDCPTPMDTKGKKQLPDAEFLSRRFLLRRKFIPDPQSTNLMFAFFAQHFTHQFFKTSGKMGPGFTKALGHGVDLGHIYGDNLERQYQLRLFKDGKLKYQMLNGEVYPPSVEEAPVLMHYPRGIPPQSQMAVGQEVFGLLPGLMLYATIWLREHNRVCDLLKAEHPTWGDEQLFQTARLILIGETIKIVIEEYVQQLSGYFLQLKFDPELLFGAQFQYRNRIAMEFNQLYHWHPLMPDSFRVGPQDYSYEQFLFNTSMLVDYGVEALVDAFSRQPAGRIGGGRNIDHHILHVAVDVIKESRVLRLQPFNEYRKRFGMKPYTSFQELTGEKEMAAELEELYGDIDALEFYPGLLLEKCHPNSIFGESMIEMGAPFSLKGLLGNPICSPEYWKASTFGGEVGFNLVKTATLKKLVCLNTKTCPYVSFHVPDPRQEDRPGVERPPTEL
Summary of the method: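 Sheep seminal vesicle COX-1; reaction started with arachidonic acid, 10 min at room temperature, stopped with 27.8 μM indomethacin. PGE₂ quantified by competitive ELISA (PGE₂-acetylcholinesterase tracer, Ellman's reagent, 412 nm) against a PGE₂ standard curve. Result as % of solvent control; IC₅₀ from dose-response curves.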

[6] = tested on: HEK293; assay: Cytotoxicity against human HEK293 cells at 34 uM; format: cell-based; details: hek293, 34 µM
[7] = biological target: T3, Aromatase (Homo sapiens, UniProt P11511); details: read-out: INH
T3 sequence (P11511 whole entry): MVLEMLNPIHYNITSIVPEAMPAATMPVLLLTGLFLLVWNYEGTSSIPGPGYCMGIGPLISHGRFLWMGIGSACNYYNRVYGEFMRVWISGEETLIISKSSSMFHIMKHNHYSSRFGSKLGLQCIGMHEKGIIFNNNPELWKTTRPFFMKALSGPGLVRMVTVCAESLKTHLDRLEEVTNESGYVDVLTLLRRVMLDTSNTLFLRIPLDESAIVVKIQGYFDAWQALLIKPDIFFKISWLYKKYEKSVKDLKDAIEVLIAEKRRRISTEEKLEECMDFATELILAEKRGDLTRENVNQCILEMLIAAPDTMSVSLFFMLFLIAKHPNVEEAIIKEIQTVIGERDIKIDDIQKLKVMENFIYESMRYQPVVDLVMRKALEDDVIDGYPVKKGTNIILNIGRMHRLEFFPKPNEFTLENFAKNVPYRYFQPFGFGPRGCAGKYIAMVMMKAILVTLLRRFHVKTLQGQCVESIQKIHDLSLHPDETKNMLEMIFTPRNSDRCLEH

[8] = biological target: NAD(P)H dehydrogenase [quinone] 1 (Mus musculus) (UniProt Q64669); assay: Induction of quinone reductase 1 in mouse Hepa 1c1c7 cells assessed as drug level required to double enzyme activity by MTT assay
Sequence of NAD(P)H dehydrogenase [quinone] 1 (Mus musculus) (Q64669 whole entry): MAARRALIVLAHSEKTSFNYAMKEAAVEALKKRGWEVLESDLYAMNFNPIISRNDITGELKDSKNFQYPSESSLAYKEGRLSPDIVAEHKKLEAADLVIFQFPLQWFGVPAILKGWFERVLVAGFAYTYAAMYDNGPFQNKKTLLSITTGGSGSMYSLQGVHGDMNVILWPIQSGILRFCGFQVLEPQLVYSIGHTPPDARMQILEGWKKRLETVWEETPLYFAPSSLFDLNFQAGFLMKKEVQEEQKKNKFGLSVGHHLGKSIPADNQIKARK

Structure (SMILES) | inhibition [1] [%] | viability at 20 µg/mL [2] [%] | viability at 20 µg/mL [3] [%] | Activity [4] | inhibition [5] [%] | Activity [6] | inhibition at 34 µM [7] [%] | CD [8] [µM]
O=S(=O)([O-])Oc1cc(O)cc(/C=C/c2ccc(O)cc2)c1.[K+] | 68 | 51.7 | 70.3 | inactive | 74.3 | Non-toxic | 28.2 | 2.6
O=S(=O)([O-])Oc1ccc(/C=C/c2cc(O)cc(O)c2)cc1.[K+] | 42.8 | 103 | 108 | inactive | 63.2 | Non-toxic | 30.4 | > 6.9
O=S(=O)([O-])Oc1cc(/C=C/c2ccc(O)cc2)cc(OS(=O)(=O)[O-])c1.[K+].[K+] | 14.5 | 97.2 | 84.2 | inactive | 30.9 | Non-toxic | 20.5 | > 10.1
O=S(=O)([O-])Oc1ccc(/C=C/c2cc(OS(=O)(=O)[O-])cc(OS(=O)(=O)[O-])c2)cc1.[K+].[K+].[K+] | 0.4 | 107 | 78.1 | inactive | 37.8 | Non-toxic | 28.5 | > 11.7
